Reference: ChEMBL document CHEMBL3853360, “Combined Interactions with I1-, I2-Imidazoline Binding Sites and α2-Adrenoceptors To Manage Opioid Addiction” (ACS Med Chem Lett, 2016)

What was measured:
[1] = Displacement of [3H]-2-BFI from I2 receptor imidazoline binding site in Sprague-Dawley rat brain membranes after 30 mins by liquid scintillation counting; assay type: cell membranes, Membrane
Summary of the method: (§1)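 Radioligand competition binding with pKi determined by displacement. I1 sites: [125I]-p-iodoclonidine on rat kidney membranes. I2 sites: [3H]-2-BFI on rat brain membranes. α2-ARs: [3H]-RX821002 on rat brain membranes.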

[2] = target: T1, Alpha-2B adrenergic receptor (Homo sapiens) (UniProt P18089); experiment: Agonist activity at human alpha2b-AR expressed in CHO cells assessed as rate of acidification after 240 mins by cytosensor microphysiometric analysis relative to (-)-noradrenaline; assay type: cell-based
T1 sequence (whole entry): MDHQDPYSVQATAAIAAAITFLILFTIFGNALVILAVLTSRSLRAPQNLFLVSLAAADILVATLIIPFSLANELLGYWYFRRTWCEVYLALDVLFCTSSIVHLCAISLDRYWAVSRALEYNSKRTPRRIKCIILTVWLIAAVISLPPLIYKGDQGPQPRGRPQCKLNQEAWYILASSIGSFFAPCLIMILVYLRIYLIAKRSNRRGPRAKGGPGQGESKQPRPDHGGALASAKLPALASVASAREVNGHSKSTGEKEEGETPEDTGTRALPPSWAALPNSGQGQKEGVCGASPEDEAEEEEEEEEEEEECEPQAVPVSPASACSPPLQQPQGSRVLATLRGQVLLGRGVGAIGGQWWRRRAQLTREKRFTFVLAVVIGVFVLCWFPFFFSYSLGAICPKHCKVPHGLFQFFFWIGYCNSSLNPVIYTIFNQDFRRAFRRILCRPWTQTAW
Summary of the method: (§2)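 Functional assay in CHO cells stably expressing a single human α2-AR subtype (α2A, α2B or α2C), read on a Cytosensor microphysiometer. Outputs are pEC50, intrinsic activity and, for antagonism, pKb. Intrinsic activity is expressed as a fraction of the full agonist (−)-noradrenaline, set at 1. Values are mean ± SEM of 3–5 separate experiments.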

[3] = target: T2, Alpha-2C adrenergic receptor (Homo sapiens) (UniProt P18825); experiment: Agonist activity at human alpha2c-AR expressed in CHO cells assessed as rate of acidification after 240 mins by cytosensor microphysiometric analysis relative to (-)-noradrenaline; assay type: cell-based; summary of the method: as §2
T2 sequence (whole entry): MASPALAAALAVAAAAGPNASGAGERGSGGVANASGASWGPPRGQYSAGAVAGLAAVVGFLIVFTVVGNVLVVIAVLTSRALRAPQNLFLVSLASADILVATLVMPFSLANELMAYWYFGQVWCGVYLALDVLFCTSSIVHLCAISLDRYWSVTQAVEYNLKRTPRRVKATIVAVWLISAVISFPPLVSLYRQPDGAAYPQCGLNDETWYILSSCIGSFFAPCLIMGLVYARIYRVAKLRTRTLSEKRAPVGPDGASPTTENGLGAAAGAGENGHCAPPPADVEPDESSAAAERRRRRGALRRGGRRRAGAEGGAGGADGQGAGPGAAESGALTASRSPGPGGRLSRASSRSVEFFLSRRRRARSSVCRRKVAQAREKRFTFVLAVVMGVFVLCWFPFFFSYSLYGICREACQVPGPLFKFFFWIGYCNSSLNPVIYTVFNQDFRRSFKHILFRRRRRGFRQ

[4] = target: T3, Alpha-2B adrenergic receptor (Homo sapiens, UniProt P18089); experiment: Agonist activity at human alpha2b-AR expressed in CHO cells assessed as rate of acidification after 240 mins by cytosensor microphysiometric analysis; assay type: cell-based; summary of the method: as §2
T3 sequence (P18089 whole entry): T1 sequence (whole entry)

[5] = target: T4, Alpha-2C adrenergic receptor (Homo sapiens, UniProt P18825); experiment: Agonist activity at human alpha2c-AR expressed in CHO cells assessed as rate of acidification after 240 mins by cytosensor microphysiometric analysis; assay type: cell-based; summary of the method: as §2
T4 sequence (P18825 whole entry): T2 sequence (whole entry)

[6] = target: T5, Adrenergic receptor alpha-2 (Rattus norvegicus, UniProt P22086+P19328+P22909); experiment: Displacement of [3H]-RX 821002 from alpha2-AR in Sprague-Dawley rat brain membranes after 30 mins by liquid scintillation counting; assay type: cell membranes, Membrane; summary of the method: as §1
T5 sequence (P22086 whole entry): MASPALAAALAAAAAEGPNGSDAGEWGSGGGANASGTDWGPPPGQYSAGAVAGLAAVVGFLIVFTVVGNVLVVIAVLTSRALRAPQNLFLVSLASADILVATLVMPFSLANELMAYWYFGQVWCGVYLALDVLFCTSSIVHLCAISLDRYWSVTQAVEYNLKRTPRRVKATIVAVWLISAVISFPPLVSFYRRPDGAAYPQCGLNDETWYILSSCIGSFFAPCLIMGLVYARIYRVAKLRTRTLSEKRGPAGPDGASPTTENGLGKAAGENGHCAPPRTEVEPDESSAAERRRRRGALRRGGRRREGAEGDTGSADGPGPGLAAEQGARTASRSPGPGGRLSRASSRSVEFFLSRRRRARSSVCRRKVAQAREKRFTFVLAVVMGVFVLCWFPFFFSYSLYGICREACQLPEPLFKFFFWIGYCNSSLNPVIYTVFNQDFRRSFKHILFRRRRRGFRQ
T5 sequence (P19328 whole entry): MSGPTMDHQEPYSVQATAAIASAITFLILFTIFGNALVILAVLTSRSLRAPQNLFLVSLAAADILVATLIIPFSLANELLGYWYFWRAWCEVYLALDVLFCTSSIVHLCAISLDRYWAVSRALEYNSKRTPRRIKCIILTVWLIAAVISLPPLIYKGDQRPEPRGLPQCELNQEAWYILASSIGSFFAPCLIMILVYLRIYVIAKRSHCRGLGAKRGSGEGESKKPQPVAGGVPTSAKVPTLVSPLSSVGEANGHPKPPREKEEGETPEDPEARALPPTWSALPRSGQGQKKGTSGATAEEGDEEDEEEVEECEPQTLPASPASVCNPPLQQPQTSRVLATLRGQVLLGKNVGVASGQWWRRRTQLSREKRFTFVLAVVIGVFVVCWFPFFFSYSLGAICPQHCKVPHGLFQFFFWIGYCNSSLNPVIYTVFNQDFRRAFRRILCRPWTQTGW
T5 sequence (P22909 whole entry): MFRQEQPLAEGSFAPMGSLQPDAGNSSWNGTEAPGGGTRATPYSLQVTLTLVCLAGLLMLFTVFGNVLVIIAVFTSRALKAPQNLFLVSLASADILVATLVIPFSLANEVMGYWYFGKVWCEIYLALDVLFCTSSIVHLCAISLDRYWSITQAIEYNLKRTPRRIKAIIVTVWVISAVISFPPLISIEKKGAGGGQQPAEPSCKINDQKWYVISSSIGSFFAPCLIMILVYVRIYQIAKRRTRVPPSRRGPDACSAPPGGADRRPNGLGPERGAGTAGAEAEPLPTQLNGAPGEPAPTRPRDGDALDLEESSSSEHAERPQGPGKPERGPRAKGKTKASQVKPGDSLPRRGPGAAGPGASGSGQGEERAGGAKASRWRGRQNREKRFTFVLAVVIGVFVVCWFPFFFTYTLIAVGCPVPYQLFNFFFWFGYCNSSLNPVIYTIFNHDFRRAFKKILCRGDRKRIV

Nischarin = Nischarin (Rattus norvegicus, UniProt Q4G017); experiment: Displacement of [125I]-p-iodoclonidine from I1 receptor imidazoline binding site in Sprague-Dawley rat kidney cell membranes after 30 mins by liquid scintillation counting; summary of the method: as §1
[7] = target: T6, Alpha-2A adrenergic receptor (Homo sapiens) (UniProt P08913); experiment: Antagonist activity at human alpha2a-AR expressed in CHO cells assessed as inhibition of (-)-noradrenaline-induced acidification rate after 240 mins by cytosensor microphysiometric analysis; assay type: cell-based; summary of the method: as §2
T6 sequence (whole entry): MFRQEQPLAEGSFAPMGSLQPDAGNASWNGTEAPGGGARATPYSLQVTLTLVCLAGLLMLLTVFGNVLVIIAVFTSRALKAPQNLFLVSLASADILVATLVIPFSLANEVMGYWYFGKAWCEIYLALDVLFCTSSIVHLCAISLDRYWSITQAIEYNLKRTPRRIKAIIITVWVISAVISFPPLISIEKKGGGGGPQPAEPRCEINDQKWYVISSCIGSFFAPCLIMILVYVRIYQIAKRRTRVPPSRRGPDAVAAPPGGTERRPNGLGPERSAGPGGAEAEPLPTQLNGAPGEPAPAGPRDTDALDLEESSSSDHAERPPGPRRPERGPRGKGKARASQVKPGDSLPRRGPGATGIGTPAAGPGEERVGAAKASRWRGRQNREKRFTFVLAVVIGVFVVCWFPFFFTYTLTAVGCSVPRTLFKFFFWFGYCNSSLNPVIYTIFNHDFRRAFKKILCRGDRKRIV

[8] = Displacement of [3H]idazoxan from I2 receptor imidazoline binding site in rabbit kidney membranes after 45 mins by […]; assay type: cell membranes, Oryctolagus cuniculus, Membrane
Homo sapiens = species on record: Homo sapiens; experiment: Selectivity ratio of agonist activity at I1 receptor imidazoline binding site (unknown origin) to agonist activity at alpha2-AR (unknown origin)

Nischarin, sequence (Q4G017 whole entry): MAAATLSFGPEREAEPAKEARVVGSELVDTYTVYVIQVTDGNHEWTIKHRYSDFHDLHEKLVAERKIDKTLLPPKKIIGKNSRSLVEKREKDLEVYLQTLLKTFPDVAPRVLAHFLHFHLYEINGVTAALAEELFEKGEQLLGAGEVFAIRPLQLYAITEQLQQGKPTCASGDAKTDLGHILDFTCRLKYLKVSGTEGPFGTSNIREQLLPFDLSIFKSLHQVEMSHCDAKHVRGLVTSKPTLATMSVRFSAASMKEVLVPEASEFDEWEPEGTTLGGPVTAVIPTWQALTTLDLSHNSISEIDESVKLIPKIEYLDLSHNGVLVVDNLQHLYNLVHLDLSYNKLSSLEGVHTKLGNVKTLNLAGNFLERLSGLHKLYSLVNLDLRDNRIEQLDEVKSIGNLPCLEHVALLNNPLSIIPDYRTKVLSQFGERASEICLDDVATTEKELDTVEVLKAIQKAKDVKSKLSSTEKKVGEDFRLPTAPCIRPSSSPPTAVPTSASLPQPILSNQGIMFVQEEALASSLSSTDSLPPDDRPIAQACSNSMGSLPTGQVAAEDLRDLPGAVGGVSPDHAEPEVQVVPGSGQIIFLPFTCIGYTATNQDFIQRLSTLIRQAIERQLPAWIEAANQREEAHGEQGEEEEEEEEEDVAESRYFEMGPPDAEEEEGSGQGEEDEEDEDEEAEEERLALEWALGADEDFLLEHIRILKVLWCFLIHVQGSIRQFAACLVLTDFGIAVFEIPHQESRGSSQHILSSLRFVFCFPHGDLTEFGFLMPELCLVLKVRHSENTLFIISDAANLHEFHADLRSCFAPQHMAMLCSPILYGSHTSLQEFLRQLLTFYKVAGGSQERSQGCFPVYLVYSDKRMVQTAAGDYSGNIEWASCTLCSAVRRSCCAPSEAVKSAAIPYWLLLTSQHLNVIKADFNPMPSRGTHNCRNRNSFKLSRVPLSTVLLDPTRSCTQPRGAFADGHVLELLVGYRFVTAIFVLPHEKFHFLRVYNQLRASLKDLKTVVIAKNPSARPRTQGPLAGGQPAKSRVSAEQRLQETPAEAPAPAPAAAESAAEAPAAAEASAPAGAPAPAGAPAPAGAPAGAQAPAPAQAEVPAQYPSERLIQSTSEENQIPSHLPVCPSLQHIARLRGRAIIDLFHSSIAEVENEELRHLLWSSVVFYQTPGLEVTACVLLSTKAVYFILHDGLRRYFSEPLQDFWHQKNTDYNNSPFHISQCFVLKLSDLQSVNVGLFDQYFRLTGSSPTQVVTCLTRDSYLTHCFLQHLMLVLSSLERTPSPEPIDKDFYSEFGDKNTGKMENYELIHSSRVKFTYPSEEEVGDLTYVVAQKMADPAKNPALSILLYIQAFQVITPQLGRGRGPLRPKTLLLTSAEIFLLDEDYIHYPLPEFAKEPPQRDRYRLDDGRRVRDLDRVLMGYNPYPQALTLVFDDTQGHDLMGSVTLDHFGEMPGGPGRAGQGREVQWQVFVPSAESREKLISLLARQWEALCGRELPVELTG

Row | SMILES | pKi [1] | Intrinsic activity [2] | Intrinsic activity [3] | EC50 [4] [nM] | EC50 [5] [nM] | pKi [6] | Ki (Nischarin) [nM] | pKb [7] | pKi [8] | Selectivity ratio (Homo sapiens)
1 | C=CCc1ccccc1NCC1=NCCN1 | 7.85 | 0.5 | 0.8 | 2510 | 158 | 6.79 | 3.98 | 6.77 | – | –
2 | c1ccc(NCC2=NCCN2)cc1 [PHENAMAZOLINE] | – | – | – | – | – | – | – | – | 7.48 | –
3 | COc1nc(C)nc(Cl)c1NC1=NCCN1 | – | – | – | – | – | – | – | – | – | 40
4 | CCCc1ccccc1NCC1=NCCN1 | 7.29 | 0.55 | 0.75 | 4570 | 115 | 6.75 | 8.32 | 6.71 | – | –
5 | C=CCc1ccccc1/C=C/C1=NCCN1 | 8.3 | – | – | – | – | < 6 | 69.2 | – | – | –
6 | Clc1ccccc1/C=C/C1=NCCN1 | 8.79 | – | – | – | – | < 6 | 24 | – | – | –
